≈ marks a conversion by molar mass, not a printed value. Where “and” joins values, the source holds several entries; their conditions need not be identical. Identical values can stand only once. Counter-ions that a name gives are not always drawn. Like-named read-outs stand apart in the source and are kept apart here.
Assays:
[1] = tested on: A549 human lung cancer cell line; assay: Sulforhodamine B; type: cell-based; settings: read-out: Growth inhibition, IC50
In short: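 SRB growth assay. A549 cells were grown in RPMI 1640 with 10% FBS, 2% penicillin/streptomycin and 1% amphotericin B, then seeded at 8,000 per well overnight. Cells were exposed 24, 48 or 72 h to graded test compound (0.5% DMSO final; reference drug alongside). Cells were fixed in cold 40% TCA for 1 h at 4°C and stained with 0.4% SRB for 30 min. Dye was solubilised in 10 mM Tris pH 10.5 and read at 492 nm. IC50 came from % inhibition dose-response curves.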

[2] = tested on: MRC-5 human lung fibroblast; assay: Sulforhodamine B; type: cell-based; settings: for IC50: Homo sapiens, read-out: Growth inhibition, IC50
In short: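 SRB growth assay. MRC-5 fetal lung fibroblasts were grown in MEM with 10% FBS and 1% penicillin/streptomycin at 37°C, 5% CO2, then seeded at 8,000 per well overnight. Cells were exposed 24, 48 or 72 h to graded test compound (0.5% DMSO final). Cells were fixed in cold 40% TCA at 4°C, stained with 0.4% SRB, solubilised in 10 mM Tris pH 10.5 and read at 492 nm. IC50 came from % inhibition versus concentration curves.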

A549 cells [3] = assay: Annexin V-FITC/PI staining, flow cytometry; type: cell-based, human; settings: 72 h; for percentage of early apoptotic cells (Annexin V-FITC+ PI-): negative control 1.42 ± 0.47%; for population of late apoptotic or secondary necrotic cells (Annexin V-FITC+ PI+): negative control 1.80 ± 0.30%
In short: (§1)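 A549 cells in RPMI 1640 with 10% FBS, 37°C, 5% CO2. Test compound in DMSO, 0.5% DMSO final. Annexin: 2.4 × 10^5 cells/well adhered overnight, 72 h exposure, 1 × 10^5 cells stained with FITC-annexin V and PI, 10,000 events per replicate. JC-1: 72 h, 15 min dye, red aggregate (FL2-A) vs green monomer (FL1-A). Mean ± SEM; at least two runs in triplicate.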

[4] = Mitochondrial membrane potential assay; type: cell-based, human; settings: human, A549 cells, Population of viable cells (P5 region, high Δψm), A549, 42 μM, untreated 91.42 ± 0.36%
In short: as §1

A549 cells [5] = assay: Mitochondrial membrane potential assay; type: cell-based, human; settings: A549, 14, 28, 42 μM, 72 h, dose-dependent
In short: as §1

A549 cells [6] = assay: DNA fragmentation by TUNEL assay; type: cell-based, human; settings: 72 h, negative control 4.27 ± 0.13%
A549 cells [7] = assay: Cell cycle analysis; type: cell-based, human; settings: 72 h; for percentage of cells at S phase: 0 μM 8.94 ± 0.23%
In short: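 After 72 h of test compound, adherent and floating A549 cells were pooled and fixed in 70% ethanol overnight. Cells were stained 30 min at room temperature with 50 μg/ml PI, 50 μg/ml RNase, 0.1% Triton X-100 and 1 mg/ml sodium citrate (final). DNA content was read by flow cytometry and modelled into sub-G1, G1, S and G2/M fractions. Runs were done at least twice in triplicate; one-way ANOVA/Tukey versus control.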

caspase-3 in A549 cells = assay: Caspase-3 activity; type: cell-based, human; settings: A549, 12, 24, 48 h
caspase-8 in A549 cells = assay: Caspase-8 activity; type: cell-based, human; settings: A549, 12, 24, 48 h; highest RLU at 14 μM at 24 h and 48 h
caspase-9 in A549 cells = assay: Caspase-9 activity; type: cell-based, human; settings: A549, 12, 24, 48 h; highest RLU at 14 μM at 24 h and 48 h
A549 cells [8] = assay: Phase contrast microscopy; type: cell-based, human; settings: A549, 14, 28, 42 μM, 72 h
A549 cells [9] = settings: A549, 48 h treatment; ref 10 (Lee et al.); cited from earlier work
[10] = tested on: DNA topoisomerase I (Top 1); settings: cited from earlier work
[11] = tested on: benign prostatic hyperplasia (BPH-1) epithelial cell line; settings: BPH-1, 10 µM and 20 µM for 48 h; cited from earlier work
[12] = tested on: MDA-MB-435 breast cancer cells; settings: MDA-MB-435, 5–50 µM for 24 h; cited from earlier work
[13] = tested on: HCT-116 human colon cancer cells; settings: cited from earlier work
breast cancer xenografts = breast cancer xenografts in nude mice; ref 24 (Monteiro et al.); cited from earlier work
mice = settings: cited from earlier work

## COc1cc(O)c(CC=C(C)C)c(O)c1C(=O)/C=C/c1ccc(O)cc1 [Xanthohumol, 2', 4, 4'-trihydroxy-3'-prenyl-6'-methoxychalcone]
[1]; A549, 24 h
  IC50: 74.1 ± 1.98 µM
[1]; A549, 48 h
  IC50: 25.5 ± 0.3 µM
[1]; A549, 72 h
  IC50: 13.5 ± 0.82 µM
[2]; MRC5, 24 h
  IC50: > 282 µM and > 100 µg/mL
[2]; MRC5, 48 h
  IC50: 149 ± 4.96 µM
[2]; MRC5, 72 h
  IC50: 94.4 ± 1.77 µM
[2]; comparison of IC50 values on MRC-5 and A549, SRB assay
  Toxicity to normal cells (MRC-5) versus cancer cells (A549): less toxic to normal cells compared to cancer cells
A549 cells [3]; A549, 14 μM
  percentage of early apoptotic cells (Annexin V-FITC+ PI-): 2.72 ± 0.59%
  population of late apoptotic or secondary necrotic cells (Annexin V-FITC+ PI+): 4.90 ± 0.85%
A549 cells [3]; A549, 28 μM
  percentage of early apoptotic cells (Annexin V-FITC+ PI-): 26.08 ± 1.50%
  population of late apoptotic or secondary necrotic cells (Annexin V-FITC+ PI+): 17.05 ± 3.12%
A549 cells [3]; A549, 42 μM
  percentage of early apoptotic cells (Annexin V-FITC+ PI-): 34.42 ± 4.41%
  population of late apoptotic or secondary necrotic cells (Annexin V-FITC+ PI+): 33.27 ± 3.55%
[4]
  viability at 72 h, 42 µM: 2.88 ± 0.62%
A549 cells [5]
  Effect on mitochondrial membrane potential (Δψm): significantly reduced
A549 cells [6]; A549, 28 μM
  percentage of cells with DNA fragmentation: 34.7 ± 0.30%
A549 cells [6]; A549, 42 μM
  percentage of cells with DNA fragmentation: 39.2 ± 0.15%
A549 cells [7]; A549, 14 μM
  percentage of cells at S phase: 12.34 ± 1.09%
A549 cells [7]; A549, 28 μM
  percentage of cells at S phase: 16.43 ± 1.52%
A549 cells [7]; A549, 42 μM
  percentage of cells at S phase: 46.95 ± 2.03%
A549 cells [7]; A549, increasing concentration
  Effect on sub G1 population: increased the percentage of cells arrested at sub G1 peak
caspase-3 in A549 cells
  Caspase-3 activity (RFU): RFU values increased as concentration and treatment time increased
caspase-8 in A549 cells
  Caspase-8 activity (RLU): significantly increased
caspase-9 in A549 cells
  Caspase-9 activity (RLU): significantly increased
A549 cells [8]
  Morphological changes: atrophy, size shrinkage, decrease in cell number, and detachment of cells
A549 cells [9]
  IC50 (cytotoxic effects on A549): 4.3 µg/mL (≈ 12.1 µM)
[10]
  Effect on DNA topoisomerase I (Top 1) activity: inhibition of DNA topoisomerase I (Top 1) activity
[11]
  Cell cycle effect: S phase arrest
[12]
  Cell cycle effect: S phase arrest
[13]
  Caspase activation: Activation of all caspase-3, -8, and -9
Breast cancer xenografts
  In vivo antitumor effects on isolated tumors: decrease in tumor-surrounding inflammatory cells and a large central necrosis
mice; feeding, ref 6 (Dorn et al.)
  Organ function and homeostasis: did not impair organ function and homeostasis
mice; oral administration, ref 25 (Vanhoecke et al.)
  Hematological and biochemical blood analyses versus control group: no difference in hematological and biochemical blood analyses

## COc1cccc2c1C(=O)c1c(O)c3c(c(O)c1C2=O)C[C@@](O)(C(=O)CO)C[C@@H]3O[C@H]1C[C@H](N)[C@H](O)[C@H](C)O1 [Doxorubicin, Doxorubicin hydrochloride, reference compound]
[1]; A549, 24 h
  IC50: 2.85 ± 0.2 µM
[1]; A549, 48 h
  IC50: 0.22 ± 0.03 µM
[1]; A549, 72 h
  IC50: 0.02 ± 0.02 µM
[2]; MRC5, 24 h
  IC50: 5.71 ± 0.55 µM
[2]; MRC5, 48 h
  IC50: 2.01 ± 0.04 µM
[2]; MRC5, 72 h
  IC50: 1.09 ± 0.1 µM
A549 cells [9]
  IC50 (cytotoxic effects on A549): 0.5 µg/mL
